Results from ChEMBL document CHEMBL3994644, “Discovery of AAT-008, a novel, potent, and selective prostaglandin EP4 receptor antagonist” (Bioorg Med Chem Lett, 2017).
≈ marks a conversion by molar mass, not a printed value.

Key:
[1] = Half life in hepatocytes (unknown origin); type: ADME, cell-based, Hepatocyte
[2] = Elimination half life in cynomolgus monkey at 1 mg/kg, po; type: ADME, organism-based, Macaca fascicularis; conditions: in vivo, read-out: beta t1/2 (converted)
In short: (§1)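 Single 1 mg/kg dose given IV or PO to rats, dogs and monkeys. Plasma pharmacokinetic parameters were derived and reported as mean SD, N = 4.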

[3] = Lipophilicity, log D of the compound at pH 7.4; type: physicochemical; conditions: buffer
[4] = AUC (0 to infinity) in Sprague-Dawley rat at 1 mg/kg, po; type: ADME, organism-based; set-up: dose 1 mg/kg, route oral, time infinity; conditions: in vivo; in short: as §1
[5] = Volume of distribution at steady state in Beagle dog at 1 mg/kg, iv; type: ADME, organism-based, Canis lupus familiaris; conditions: in vivo, read-out: Vdss
In short: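 A single intravenous injection at 1 mg/kg was given. Plasma concentration–time data gave total clearance (CL_total, mL/min/kg) and steady-state volume of distribution (Vd_ss, L/kg). Values are mean SD of N = 4 animals per species.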

[6] = biological target: CYP2D6 (Homo sapiens, UniProt P10635); test: Inhibition of CYP2D6 (unknown origin) at 1 uM relative to control; type: ADME
In short: (§2)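 CYP1A, CYP2C9, CYP2C19, CYP2D6 and CYP3A activities were each tested with 1 µM test article. Results are given as percent inhibition of enzyme activity.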

[7] = biological target: CYP2C19 (Homo sapiens, UniProt P33261); test: Inhibition of CYP2C19 (unknown origin) at 1 uM relative to control; type: ADME; in short: as §2
[8] = biological target: Prostaglandin E2 receptor EP4 subtype (Homo sapiens, UniProt P35408); test: Antagonist activity at human EP4 receptor expressed in HEK293 cells assessed as inhibition of PGE2-induced cAMP level by HTS assay; type: functional, cell-based
[9] = Solubility of the compound in pH 1.2 simulated gastric fluid; type: physicochemical
[10] = biological target: T1, Prostaglandin E2 receptor EP1 subtype (Homo sapiens, UniProt P34995); test: Antagonist activity at human EP1 receptor
T1 sequence (P34995 whole entry): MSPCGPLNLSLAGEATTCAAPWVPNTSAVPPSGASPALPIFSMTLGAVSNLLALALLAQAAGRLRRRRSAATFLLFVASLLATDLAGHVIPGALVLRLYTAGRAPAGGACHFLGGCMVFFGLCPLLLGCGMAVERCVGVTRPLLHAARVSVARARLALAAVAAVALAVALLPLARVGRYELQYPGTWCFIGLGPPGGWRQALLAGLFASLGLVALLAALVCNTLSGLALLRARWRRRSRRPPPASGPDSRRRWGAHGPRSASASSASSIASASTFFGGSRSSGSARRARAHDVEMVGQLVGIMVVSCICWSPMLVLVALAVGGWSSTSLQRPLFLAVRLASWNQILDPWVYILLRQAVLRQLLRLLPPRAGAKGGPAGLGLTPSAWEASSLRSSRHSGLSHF

[11] = biological target: T2, Thromboxane A2 receptor (Homo sapiens, UniProt P21731); test: Antagonist activity at human platelet TP receptor
T2 sequence (P21731 whole entry): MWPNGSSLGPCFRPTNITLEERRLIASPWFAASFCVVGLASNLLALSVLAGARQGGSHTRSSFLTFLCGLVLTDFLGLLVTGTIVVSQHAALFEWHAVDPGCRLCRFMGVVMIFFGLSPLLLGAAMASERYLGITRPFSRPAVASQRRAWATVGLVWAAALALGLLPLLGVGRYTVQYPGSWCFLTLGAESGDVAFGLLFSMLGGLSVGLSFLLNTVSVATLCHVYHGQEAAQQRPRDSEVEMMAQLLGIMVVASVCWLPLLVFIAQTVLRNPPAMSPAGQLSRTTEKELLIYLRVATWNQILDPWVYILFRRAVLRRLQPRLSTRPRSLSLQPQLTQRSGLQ

[12] = Half life in human liver microsomes; type: ADME, microsome
[13] = AUC (0 to infinity) in Beagle dog at 1 mg/kg, po; type: ADME, organism-based, Canis lupus familiaris; set-up: dose 1 mg/kg, time infinity, route oral; conditions: in vivo; in short: as §1
[14] = Elimination half life in Beagle dog at 1 mg/kg, iv; type: ADME, organism-based, Canis lupus familiaris; conditions: in vivo, read-out: beta t1/2 (converted); in short: as §1

Chain of Prostaglandin E2 receptor EP4 subtype (P35408 whole entry): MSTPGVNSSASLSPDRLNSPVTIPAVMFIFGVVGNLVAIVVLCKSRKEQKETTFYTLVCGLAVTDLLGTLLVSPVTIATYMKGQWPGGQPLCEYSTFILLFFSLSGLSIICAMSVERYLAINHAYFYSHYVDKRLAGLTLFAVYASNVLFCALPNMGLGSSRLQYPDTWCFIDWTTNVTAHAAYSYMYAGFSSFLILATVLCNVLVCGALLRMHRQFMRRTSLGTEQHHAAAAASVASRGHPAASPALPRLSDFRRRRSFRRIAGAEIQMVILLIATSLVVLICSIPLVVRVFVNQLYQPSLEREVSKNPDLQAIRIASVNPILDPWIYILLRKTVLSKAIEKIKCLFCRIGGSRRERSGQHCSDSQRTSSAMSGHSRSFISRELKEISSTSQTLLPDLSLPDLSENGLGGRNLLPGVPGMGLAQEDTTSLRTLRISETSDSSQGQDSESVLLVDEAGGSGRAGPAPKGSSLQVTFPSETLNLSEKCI
Chain of CYP2C19 (P33261 whole entry): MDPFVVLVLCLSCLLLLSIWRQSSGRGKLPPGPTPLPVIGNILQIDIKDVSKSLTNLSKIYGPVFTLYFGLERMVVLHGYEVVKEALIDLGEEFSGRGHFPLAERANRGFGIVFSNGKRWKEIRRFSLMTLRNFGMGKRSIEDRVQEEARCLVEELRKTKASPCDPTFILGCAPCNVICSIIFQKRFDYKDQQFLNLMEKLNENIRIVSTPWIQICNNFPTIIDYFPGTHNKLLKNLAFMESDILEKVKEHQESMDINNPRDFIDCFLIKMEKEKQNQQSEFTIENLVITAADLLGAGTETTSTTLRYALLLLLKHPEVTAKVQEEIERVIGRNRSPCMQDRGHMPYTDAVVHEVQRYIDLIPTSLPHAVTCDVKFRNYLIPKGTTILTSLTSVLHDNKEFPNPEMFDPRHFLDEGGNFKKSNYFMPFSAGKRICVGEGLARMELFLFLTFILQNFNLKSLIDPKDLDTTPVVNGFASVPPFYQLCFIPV
Chain of CYP2D6 (P10635 whole entry): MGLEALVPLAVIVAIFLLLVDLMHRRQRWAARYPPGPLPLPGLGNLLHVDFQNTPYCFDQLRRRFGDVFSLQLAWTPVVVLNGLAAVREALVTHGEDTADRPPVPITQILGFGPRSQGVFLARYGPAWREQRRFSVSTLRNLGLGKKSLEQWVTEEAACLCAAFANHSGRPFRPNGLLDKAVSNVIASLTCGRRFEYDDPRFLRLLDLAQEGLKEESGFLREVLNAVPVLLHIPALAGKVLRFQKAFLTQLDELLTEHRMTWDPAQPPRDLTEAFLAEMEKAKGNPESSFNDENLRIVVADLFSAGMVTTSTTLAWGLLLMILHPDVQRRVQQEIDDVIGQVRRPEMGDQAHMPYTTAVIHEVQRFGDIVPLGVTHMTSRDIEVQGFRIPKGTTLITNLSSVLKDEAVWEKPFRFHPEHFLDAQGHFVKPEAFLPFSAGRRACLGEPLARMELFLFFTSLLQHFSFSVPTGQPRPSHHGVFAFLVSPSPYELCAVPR

half-life [1]: > 6 h
half-life [2]: 21.9 h
logD [3]: 0.7
AUC(0-inf) [4]: 7090 ng·h/mL
Vd [5]: 1.21 L/kg
inhibition at 1 µM [6]: < 5%
inhibition at 1 µM [7]: < 5%
A2 [8]: 1.1 nM
IC50 [8]: 16.3 nM
Kb ([8]; read-out: pA2 (converted)): 1.07 nM
solubility [9]: 0.29 µg/mL (≈ 0.699 µM)
IC50 [10]: > 20000 nM
Ki [10]: > 6000 nM
Ki [11]: > 6000 nM
half-life [12]: > 2 h
AUC(0-inf) [13]: 6080 ng·h/mL
half-life [14]: 8.43 h
Compound: C[C@H](NC(=O)c1cc(Cl)cnc1Oc1cccc(F)c1)c1ccc(C(=O)O)cc1
